Data as given in ChEMBL document CHEMBL1145542, “Discovery of a new class of potent, selective, and orally bioavailable CRTH2 (DP2) receptor antagonists for the treatment of allergic inflammatory diseases” (J Med Chem, 2008).

What was measured:
[1] = biological target: T1, Prostaglandin D2 receptor 2 (Homo sapiens, UniProt Q9Y5Y4); test: Displacement of [3H]PGD2 from human CRTH2 receptor expressed in CHO cells; format: cell-based
T1 sequence (Q9Y5Y4 whole entry): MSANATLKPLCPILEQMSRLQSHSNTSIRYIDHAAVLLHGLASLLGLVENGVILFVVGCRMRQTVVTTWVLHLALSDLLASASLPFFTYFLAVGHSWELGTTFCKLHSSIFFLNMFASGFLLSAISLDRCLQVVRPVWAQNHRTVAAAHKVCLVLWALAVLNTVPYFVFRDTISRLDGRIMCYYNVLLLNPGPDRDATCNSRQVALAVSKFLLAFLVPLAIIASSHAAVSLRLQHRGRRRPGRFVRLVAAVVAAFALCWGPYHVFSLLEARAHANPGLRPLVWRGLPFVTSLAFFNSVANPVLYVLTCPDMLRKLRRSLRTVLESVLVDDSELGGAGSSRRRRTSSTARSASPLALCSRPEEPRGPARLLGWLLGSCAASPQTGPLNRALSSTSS
In short: (§1)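 Scintillation proximity competition assay: 2–5 µg human or mouse CRTH2 membranes (nitrogen-cavitation, differential centrifugation) with WGA-SPA beads and 1.5 nM [3H]PGD2 in 10 mM HEPES/KOH pH 7.4, 10 mM MnCl2, protease inhibitors, 1% Me2SO, 90 min shaking at room temperature. Nonspecific binding with 1 µM PGD2. Ki by Cheng–Prusoff, mean of ≥3 independent experiments.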

[2] = Tmax in rat at 1 mg/kg, iv; format: ADME, organism-based; set-up: dose 1 mg/kg, route intravenous; conditions: in vivo
In short: (§2)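 Male Sprague–Dawley or Janvier rats, three per route, dosed by oral gavage or iv bolus. Serial blood drawn through an indwelling carotid catheter up to 24 h post dose. Plasma pooled by time point, analysed by LC-MS/MS; non-compartmental analysis.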

[3] = Tmax in rat at 5 mg/kg, po; format: ADME, organism-based; set-up: dose 5 mg/kg, route oral; conditions: in vivo; in short: as §2
[4] = biological target: T1, Prostaglandin D2 receptor 2; test: Antagonist activity at human CRTH2 receptor expressed in CHO cell membrane by [35S]GTP-gamma-S binding assay; format: functional, cell membranes
In short: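 [35S]GTPγS binding at 30 °C on 10 µg human CRTH2 membranes in 20 mM HEPES/KOH pH 7.4, 10 mM MgCl2, 10 µg/mL saponin, 3 µM GDP, 150 mM NaCl, 2% Me2SO. PGD2 preincubation 10 min (antagonist mode: 80 nM PGD2), then 0.15 nM [35S]GTPγS for 30 min. Nonspecific binding with 10 µM GTPγS; stopped by centrifugation, scintillation counting.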

[5] = Apparent permeability across human Caco-2 cell membrane at 10 uM; format: ADME, cell-based
In short: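 Caco-2 monolayers grown 21 days on Transwell filters; TEER above 800 ohm·cm² required. 10 µM test compound in HBSS added apically (A to B) or basolaterally (B to A), 2 h at 37 °C. Both compartments sampled, analysed by LC/MS-MS.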

[6] = Half life in rat at 1 mg/kg, iv; format: ADME, organism-based; set-up: dose 1 mg/kg, route intravenous; conditions: in vivo; in short: as §2
[7] = Lipophilicity, log D of the compound; format: physicochemical; conditions: octanol/water
[8] = Cmax in rat at 5 mg/kg, po; format: ADME, organism-based; set-up: dose 5 mg/kg, route oral; conditions: in vivo; in short: as §2
[9] = AUC (0 to last t) in rat at 5 mg/kg, po; format: ADME, organism-based; set-up: time 0 - last, dose 5 mg/kg, route oral; conditions: plasma; in short: as §2
[10] = Oral bioavailability in rat at 5 mg/kg; format: ADME, organism-based; conditions: in vivo; in short: as §2
[11] = Cmax in rat at 1 mg/kg, iv; format: ADME, organism-based; set-up: dose 1 mg/kg, route intravenous; conditions: in vivo; in short: as §2
[12] = Clearance in rat at 1 mg/kg, iv; format: ADME, organism-based; set-up: dose 1 mg/kg, route intravenous; conditions: in vivo; in short: as §2
[13] = Volume of distribution at steady state in rat at 1 mg/kg, iv; format: ADME, organism-based; set-up: dose 1 mg/kg, route intravenous; conditions: in vivo, read-out: Vdss; in short: as §2
[14] = AUC (0 to last t) in rat at 1 mg/kg, iv; format: ADME, organism-based; set-up: time 0 - last, dose 1 mg/kg, route intravenous; conditions: plasma; in short: as §2
[15] = Half life in rat at 5 mg/kg, po; format: ADME, organism-based; set-up: dose 5 mg/kg, route oral; conditions: in vivo; in short: as §2
[16] = Intrinsic clearance per mg of protein in human liver microsomes at 3 uM; format: ADME, Microsome
In short: (§3)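 Rat or human liver microsomes (0.5 mg/mL final) in 0.1 M phosphate pH 7.4 with 3 µM compound (1% DMSO), preincubated at 37 °C, started with 1 mM NADPH. Quenched with cold acetonitrile at 0, 15, 30, 45 min; LC/MS-MS of compound disappearance gives intrinsic clearance.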

[17] = Inhibition of prostanoid FP receptor
[18] = Inhibition of prostanoid EP3 receptor
[19] = Cmax in Beagle dog at 1 mg/kg, iv; format: ADME, organism-based, Canis lupus familiaris; set-up: dose 1 mg/kg, route intravenous; conditions: in vivo
In short: (§4)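 Three male beagle dogs, crossover design; 1 mg/kg given as a solution, iv bolus and oral gavage. Serial blood sampled up to 48 h post dose. Individual plasma samples analysed by LC-MS/MS; PK parameters derived by non-compartmental analysis.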

[20] = Clearance in Beagle dog at 1 mg/kg, iv; format: ADME, organism-based, Canis lupus familiaris; set-up: dose 1 mg/kg, route intravenous; conditions: in vivo; in short: as §4
[21] = Intrinsic clearance per mg of protein in rat liver microsomes at 3 uM; format: ADME, Microsome; in short: as §3
[22] = Cmax in Beagle dog at 1 mg/kg, po; conditions: in vivo
[23] = Tmax in Beagle dog at 1 mg/kg, po; conditions: in vivo
[24] = AUC (0 to last t) in Beagle dog at 1 mg/kg, iv; format: ADME, organism-based, Canis lupus familiaris; set-up: time 0 - last, dose 1 mg/kg, route intravenous; conditions: plasma; in short: as §4
[25] = biological target: T2, Prostaglandin D2 receptor (Homo sapiens, UniProt Q13258); test: Inhibition of prostaglandin D2 receptor
T2 sequence (Q13258 whole entry): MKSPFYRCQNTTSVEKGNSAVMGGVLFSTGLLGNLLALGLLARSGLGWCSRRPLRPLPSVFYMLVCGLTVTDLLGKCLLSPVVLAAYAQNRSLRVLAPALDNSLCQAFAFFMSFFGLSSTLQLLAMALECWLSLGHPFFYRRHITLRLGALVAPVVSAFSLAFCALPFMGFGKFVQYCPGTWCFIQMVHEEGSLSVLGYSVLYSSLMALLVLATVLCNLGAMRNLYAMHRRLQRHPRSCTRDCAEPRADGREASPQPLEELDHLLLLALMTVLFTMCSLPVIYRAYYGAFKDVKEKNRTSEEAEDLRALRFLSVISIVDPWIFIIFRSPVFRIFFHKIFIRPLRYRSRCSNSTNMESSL

[26] = biological target: Prostaglandin E2 receptor EP2 subtype (Homo sapiens, UniProt P43116); test: Inhibition of prostanoid EP2 receptor
[27] = AUC (0 to last t) in Beagle dog at 1 mg/kg, po; format: ADME, organism-based, Canis lupus familiaris; set-up: time 0 - last, dose 1 mg/kg, route oral; conditions: plasma; in short: as §4
[28] = Inhibition of prostanoid EP4 receptor
[29] = Volume of distribution at steady state in Beagle dog at 1 mg/kg, iv; format: ADME, organism-based, Canis lupus familiaris; set-up: dose 1 mg/kg, route intravenous; conditions: in vivo, read-out: Vdss; in short: as §4
[30] = Oral bioavailability in Beagle dog at 1 mg/kg; format: ADME, organism-based, Canis lupus familiaris; conditions: in vivo; in short: as §4
[31] = Half life in Beagle dog at 1 mg/kg, iv; format: ADME, organism-based, Canis lupus familiaris; set-up: dose 1 mg/kg, route intravenous; conditions: in vivo; in short: as §4
[32] = biological target: T3, Prostaglandin D2 receptor 2 (Mus musculus, UniProt Q9Z2J6); test: Displacement of [3H]PGD2 from mouse CRTH2 receptor expressed in HEK293 cells; format: cell-based; in short: as §1
T3 sequence (Q9Z2J6 whole entry): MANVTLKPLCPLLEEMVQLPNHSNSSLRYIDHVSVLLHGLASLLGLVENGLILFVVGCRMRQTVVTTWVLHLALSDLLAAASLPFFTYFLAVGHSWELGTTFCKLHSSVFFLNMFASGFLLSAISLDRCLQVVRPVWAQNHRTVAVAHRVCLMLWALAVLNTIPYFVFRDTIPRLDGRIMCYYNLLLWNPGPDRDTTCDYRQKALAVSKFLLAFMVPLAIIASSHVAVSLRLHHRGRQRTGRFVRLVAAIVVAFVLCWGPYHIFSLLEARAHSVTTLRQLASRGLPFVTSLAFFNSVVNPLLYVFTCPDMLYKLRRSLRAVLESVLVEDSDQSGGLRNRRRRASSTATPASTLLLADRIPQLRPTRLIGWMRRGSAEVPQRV

[33] = Tmax in Beagle dog at 1 mg/kg, iv; format: ADME, organism-based, Canis lupus familiaris; set-up: dose 1 mg/kg, route intravenous; conditions: in vivo; in short: as §4

Chain of Prostaglandin E2 receptor EP2 subtype (P43116 whole entry): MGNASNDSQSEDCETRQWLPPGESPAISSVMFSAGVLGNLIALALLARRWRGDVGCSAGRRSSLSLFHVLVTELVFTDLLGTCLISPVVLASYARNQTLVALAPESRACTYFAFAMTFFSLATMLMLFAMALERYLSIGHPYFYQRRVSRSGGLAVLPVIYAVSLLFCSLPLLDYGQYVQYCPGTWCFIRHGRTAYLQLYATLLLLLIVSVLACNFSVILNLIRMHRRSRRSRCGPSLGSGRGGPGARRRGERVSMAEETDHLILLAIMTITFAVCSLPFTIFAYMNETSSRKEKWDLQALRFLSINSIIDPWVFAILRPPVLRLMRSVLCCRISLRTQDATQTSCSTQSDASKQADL

Row | Ki [1] [nM] | Tmax [2] [h] | Tmax [3] [h] | IC50 [4] [nM] | Papp at 10 µM [5] [×10⁻⁶ cm/s] | half-life [6] [h] | logD [7] | Cmax [8] [ng/mL] | AUC(0-t) [9] [ng·h/mL] | bioavailability [10] [%] | Cmax [11] [ng/mL] | clearance [12] [mL/min/kg] | Vd [13] [L/kg] | AUC(0-t) [14] [ng·h/mL] | half-life [15] [h] | microsomal CLint at 3 µM [16] [µL/min/mg] | Ki [32] [nM] | Structure (SMILES) | also measured
1 | 3.8 | 0 | 0.25 | 19 | 2.1 | 0.1 | -0.3 | 6 | 2.01 | 0.2 | 1970 | 66.7 | 0.4 | 247 | – | – | – | Cc1noc(-c2ccccc2)c1CN1CC2(CC1=O)C(=O)N(CC(=O)O)c1ccc(Cl)cc12 (stereo not drawn) | –
2 | 5.3 | 0 | 1.5 | 66 | 26.4 | 13 | -0.5 | 163 | 1910 | 32 | 1700 | 11.7 | 7 | 1180 | 5.4 | 5 | 5 | O=C(O)CN1C(=O)[C@@]2(CC(=O)N(Cc3cc(Cl)ccc3F)C2=O)c2cc(Cl)ccc21 | IC50 [17]: > 30000 nM; IC50 [18]: > 30000 nM; Cmax [19]: 1950 ng/mL; clearance [20]: 33.3 mL/min/kg; microsomal CLint at 3 µM [21]: 19 µL/min/mg; Cmax [22]: 68.8 ng/mL; Tmax [23]: 2.67 h; AUC(0-t) [24]: 637 ng·h/mL; IC50 [25]: > 30000 nM; IC50 [26]: > 30000 nM; AUC(0-t) [27]: 339 ng·h/mL; IC50 [28]: > 30000 nM; Vd [29]: 5 L/kg; bioavailability [30]: 52%; half-life [31]: 3 h; Tmax [33]: 0 h
3 | 13 | 0 | 1.5 | – | 1.8 | 0.9 | -0.4 | 55 | 319 | 5 | 5060 | 11.7 | 0.3 | 1390 | 8 | 3 | 88 | O=C(O)CN1C(=O)C2(CC(=O)N(Cc3cc(Cl)ccc3F)C2)c2cc(Cl)ccc21 (single isomer, unassigned; form 1) | –
